# Source: PubChem BioAssay
# The list is not random: actives were taken first. Their share in the collection is about 2.2%.
# PPC-1+TRAIL kill: compounds killing PPC-1 cancer cells with TRAIL present (potentiator screen, no TRAIL-free arm); PPC-1 cells + TRAIL, ATPLite viability luminescence; cell killing (% activity), % at 4 µM or 5 µM; 220,000 compounds, 0.41% hits; AID 1443;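 active = cell killing above 50% in the first pass at 4 µM, then a duplicate retest at 5 µM averaging 50% or more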;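 note: plate controls were cells with TRAIL plus DMSO for no effect and medium-only wells lacking cells for full effect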
# TRAIL sens C8: sensitizes caspase-8 expressing cells to TRAIL; NB7+C8 cells + TRAIL, ATPlite viability luminescence; inhibition (viability loss, TRAIL sensitization), % at 10 µM; 360,000 compounds, 1% hits; AID 624354;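 active = compounds causing at least 50% loss of cell viability in the single-dose screen, relative to plate controls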
# FLuc stim CS: affects firefly luciferase, flagging false hits in luciferase stimulation screens. P08659. ATPlite luciferase biochemical, luminescence, 10 min; 0 = ATP-free wells, 1 = DMSO control. activation factor at 10 µM. 200,000 tested, under 10 active. AID 1027;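 active = luciferase activation factor, scaled between plate controls, of at least 2 with compound at 10 µM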
# Target sequence (P08659 whole entry, looked up): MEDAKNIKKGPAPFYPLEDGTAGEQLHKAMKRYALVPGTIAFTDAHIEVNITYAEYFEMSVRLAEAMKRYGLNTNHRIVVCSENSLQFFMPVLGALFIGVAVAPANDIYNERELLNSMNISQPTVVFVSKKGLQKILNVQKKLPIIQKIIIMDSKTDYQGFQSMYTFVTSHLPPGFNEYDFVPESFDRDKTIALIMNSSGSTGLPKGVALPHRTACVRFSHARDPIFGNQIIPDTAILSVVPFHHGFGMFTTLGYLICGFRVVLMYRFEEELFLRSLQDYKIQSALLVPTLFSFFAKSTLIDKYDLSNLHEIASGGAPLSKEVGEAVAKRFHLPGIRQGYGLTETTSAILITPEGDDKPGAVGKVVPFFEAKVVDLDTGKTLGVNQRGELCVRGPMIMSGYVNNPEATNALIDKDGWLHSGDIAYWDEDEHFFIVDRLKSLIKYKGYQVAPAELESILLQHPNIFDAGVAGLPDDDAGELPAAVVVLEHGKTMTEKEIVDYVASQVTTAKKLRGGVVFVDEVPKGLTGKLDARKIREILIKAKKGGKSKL
#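 Assay system: Luciferase/luciferin detection reagent, cell-free biochemical luciferase assay / Read-out: luciferase activation / Benchmarks: No-ATP low control, compound-free enzyme-plus-ATP high control / Medium: PBS buffer for ATP / Detection: luminescence measurement of luciferase light output / Schedule: 10 min at ambient temperature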
# STAT3 inh: inhibitors of IL-6 induced STAT3 signaling; U3A cells, IL-6 STAT3-luciferase reporter, luminescence; host cell line lacks STAT1; inhibition, % at 5.5 µM; 190,000 compounds, 0.89% hits; AID 862;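 active = inhibition above the mean inhibition across all screened compounds plus 3 SD, cut at about 44% in these data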;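 note: 0% = DMSO only wells and 100% = 100 µM nifuroxazide control wells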
# FLuc inh counter: inhibits firefly luciferase, flagging false hits in luciferase inhibition screens | AID 1006 | inhibition, % at 10 µM | P08659 | ATPLite firefly luciferase biochemical luminescence, 10 min | 200,000 compounds, 1.5% hits;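 active = inhibition above about 50% when tested at 10 µM, limit read from the data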
# HSP90 refold inh: HSP90 refolding inhibition in rabbit reticulocyte lysate. 290,000 compounds, 0.91% hits. inhibition, % at 5.6 µM. luciferase refolding luminescence, 3 h;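 active = inhibition above the screen-wide mean plus 3 SD, computed separately per campaign, cut at about 16% in these data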;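 note: 0% = DMSO wells and 100% = 60 µM geldanamycin wells; inhibitors lower the luminescence because luciferase stays unfolded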
# Active calls of the source: *; / = no result given.
SMILES,PPC-1+TRAIL kill,TRAIL sens C8,FLuc stim CS,STAT3 inh,FLuc inh counter,HSP90 refold inh
Cc1cc(/C=C2/C(=O)NC(=O)N(C)C2=O)c(C)n1-c1ccccc1,4.8,-2.0,0.4,17.5,62.5*,4.1
CC1=C(O)C(=O)C=C2C1=CC=C1C2(C)CCC2(C)C3CC(C)(C(=O)O)CCC3(C)CCC12C (stereo not given),/,88.9*,/,/,/,/
CCOc1ccc(-n2c(-c3ccoc3)nc3ccccc3c2=O)cc1,1.9,-12.0,1,8.3,-1.5,-3.0
CC(C)(C)n1nnnc1C(c1ccnc2ccccc12)N1CCC2(CC1)C(=O)NCN2c1ccccc1 (stereo not given),/,8.6,/,/,/,/
CCOC(=O)[C@]12Cc3cc(Cl)ccc3[C@H]1N(C(C)C)C(=O)c1ccccc12,/,71.5*,/,/,/,/
CC1CC(C)CC(C)C(O)C(C#N)=CC=CCC(C2CCCC2C(=O)O)OC(=O)CC(O)C(C)C1 (stereo not given),/,65.8*,/,/,/,/
O=C1NC2C(=CC(O)C(O)C2O)c2cc3c(c(O)c21)OCO3 (stereo not given),/,77.2*,/,/,/,/
O=c1[nH]c2ccccc2n1C1CCN(C(c2cc3ccccc3o2)c2nnnn2Cc2ccccc2)CC1 (stereo not given),/,86.6*,/,/,/,/
CC(=O)O[C@H]1CCC2C3CC[C@H]4[C@@H](O)[C@H](O)CC[C@]4(C)C3CC[C@@]21C (stereo not given in full),/,10.8,/,/,/,/
O=C1Nc2ccccc2/C1=C/c1cnc[nH]1,-26.0,-7.6,1,56.7*,3.0,2.9
CN(C(=O)Oc1cccc2ccccc12)C1C=CCC1 (stereo not given),/,14.7,/,/,/,/
Cc1cc(/C=C2\C(=O)NC(=O)N(c3ccc(F)cc3)C2=O)c(C)n1-c1cccc(C(=O)O)c1,14.4,-14.8,1.1,5.3,-5.9,3.6
C=CC12CN(C)C3C4COC(CC41)C1(C(=O)Nc4ccccc41)C32 (stereo not given),/,-16.6,/,/,/,/
ClCCN(CCCl)c1ccc(-n2cnc3c(Cl)ncnc32)cc1,/,86.1*,/,/,/,/
O=c1[nH]c(=S)[nH]c(O)c1N=Nc1ccc2c(c1)OCO2,20.1,17.4,0.5,5.3,53.4*,-1.2
CCOC(=O)[C@]12Cc3cc(Cl)ccc3[C@H]1N(C1CCCCC1)C(=O)c1ccccc12,/,95.5*,/,/,/,/
O=C1NC(=S)SC1=Cc1ccc(N(CCCl)CCCl)cc1,/,-11.8,/,/,/,/
O=C1NC2C(=CC(O)C(O)C2O)c2cc3c(cc21)OCO3 (stereo not given),/,30.8,/,/,/,/
N#CC1c2ccccc2-n2nncc2CN1C(=O)CCc1ccccc1 (stereo not given),/,3.8,/,/,/,/
CCOC(=O)[C@]12Cc3cc(Cl)ccc3[C@H]1N(C)C(=O)c1ccccc12,/,7.2,/,/,/,/
COc1ccc(C[C@H]2NC[C@H](O)[C@H]2OC(C)=O)cc1,/,86.0*,/,/,/,/
CCOC(=O)[C@]12Cc3cc4ccccc4cc3[C@H]1N(Cc1ccccc1)C(=O)c1ccccc12,/,66.7*,/,/,/,/
O=c1[nH]c(=S)[nH]c(O)c1N=Nc1cc2c(cc1[N+](=O)[O-])OCO2,10.5,-5.4,0.9,8.4,7.9,2.3
Cc1cc(/C=C2\C(=O)NC(=O)N(C)C2=O)c(C)n1-c1ccc2c(c1)OCO2,11.5,-2.9,0.4,-5.1,60.6*,1.1
O=c1[nH]c2ccccc2n1C1CCN(C(CCc2ccccc2)c2nnnn2C2CCCC2)CC1 (stereo not given),/,14.2,/,/,/,/
COc1ccc(-n2nc(C(=O)NCC(=O)N3CCC4(CC3)OCCO4)c3ccccc3c2=O)c(OC)c1,/,55.1*,/,/,/,4.1
C[C@]1(O)CCC2C3CC[C@H]4C[C@@H](OC(=O)[C@@H](N)CCCCN)CC[C@]4(C)C3CC[C@@]21C (stereo not given in full),/,-12.1,/,/,/,/
O=C1NC(=O)C(C2CCCCCC2)C(=O)N1,/,-11.6,/,/,/,/
S=C(NCCc1ccccc1)N1Cc2cc(N3CCCCC3)ccc2-n2nncc2C1,/,-2.4,/,/,/,/
